Where only a bound is given, the exact number is not on record here.

Muscarinic acetylcholine receptor M3 (Rattus norvegicus), sequence (P08483 whole entry, looked up): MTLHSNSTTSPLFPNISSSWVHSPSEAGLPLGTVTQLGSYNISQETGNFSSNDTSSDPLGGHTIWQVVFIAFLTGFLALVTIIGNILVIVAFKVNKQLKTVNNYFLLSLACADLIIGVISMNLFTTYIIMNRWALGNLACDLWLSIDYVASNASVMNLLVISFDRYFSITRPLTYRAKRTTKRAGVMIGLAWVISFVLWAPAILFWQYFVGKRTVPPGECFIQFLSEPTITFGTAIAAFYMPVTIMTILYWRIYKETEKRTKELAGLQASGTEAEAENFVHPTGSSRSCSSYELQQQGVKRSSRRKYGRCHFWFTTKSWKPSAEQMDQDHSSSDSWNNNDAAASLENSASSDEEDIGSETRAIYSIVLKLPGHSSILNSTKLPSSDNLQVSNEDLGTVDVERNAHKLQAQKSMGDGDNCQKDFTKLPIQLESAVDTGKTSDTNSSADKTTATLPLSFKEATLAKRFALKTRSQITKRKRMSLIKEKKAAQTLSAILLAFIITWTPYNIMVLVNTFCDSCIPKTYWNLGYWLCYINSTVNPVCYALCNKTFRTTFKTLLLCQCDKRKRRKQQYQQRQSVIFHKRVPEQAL

One assay concerns the target Muscarinic acetylcholine receptor M3 (Rattus norvegicus) (UniProt P08483). Nature of the assay: In vitro antimuscarinic activity against the M3 muscarinic receptor subtype in rat ileum.
Conditions: not given
In kind it is tissue-based. Put shortly:
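Rat longitudinal ileum segments (~2 cm), fasted overnight, isotonic recording at 0.5 g resting tension; 30–45 min equilibration. Cumulative furtrethonium curves in 0.5 log-unit increments, repeated until two matched, then final curve after ≥30 min with test compound. E50 by four-parameter logistic fit; pKb = log(DR−1) − log[B], mean ± SE.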
A word on the pKb: it is the negative decadic logarithm of the Kb, by convention in mol/L. A higher pKb goes with a low Kb. For `CC(C)N(C)Cc1ccc(COC(=O)C(c2ccccc2)C2CCCCC2)o1` (stereo not given), the negative logarithm of the Kb (pKb) is 7.

In the case of `CN(C)Cc1ccc(COC(=O)C2c3ccccc3Oc3ccccc32)o1`, the pKb turned out to be 7.1.

As for `O=C(OCc1ccc(CN2CCCCC2)o1)C(c1ccccc1)C1CCCCC1` (stereo not given), the pKb stood at 6.3.

As for `CN(Cc1ccccc1)Cc1ccc(COC(=O)C(c2ccccc2)C2CCCCC2)o1` (stereo not given), the pKb was under 5.

`CN(C)Cc1ccc(COC(=O)C(O)(C2CCCCC2)C2CCCCC2)o1`: the pKb came to 7.1.

In turn, `O=C(OCc1ccc(CN2CCC(O)CC2)o1)C(c1ccccc1)C1CCCCC1` (stereo not given) had a pKb of 6.5.

`CCCCCN(C)Cc1ccc(COC(=O)C(c2ccccc2)C2CCCCC2)o1` (stereo not given) gave a negative logarithm of the Kb (pKb) of 6.9.

For the molecule `CN(C)Cc1ccc(COC(=O)C(c2ccccc2)c2ccccc2)o1`, the pKb turned out to be 6.5.

On to `O=C(OCc1ccc(CN2CCCCC2)o1)C(c1ccccc1)c1ccccc1`, for which the pKb was determined as 6.

`CCCN(C)Cc1ccc(COC(=O)C(c2ccccc2)C2CCCCC2)o1` (stereo not given) displayed a negative-log Kb (pKb) of 6.8.

`CCN(CC)Cc1ccc(COC(=O)C(c2ccccc2)C2CCCCC2)o1` (stereo not given) had a pKb of 6.7.

In turn, `O=C(OCc1ccc(CN2CCOCC2)o1)C(c1ccccc1)C1CCCCC1` (stereo not given) displayed a pKb of 5.5.

`CN(Cc1ccc(COC(=O)C(c2ccccc2)C2CCCCC2)o1)C1CCCCC1` (stereo not given) registered a pKb of 6.5.

For the molecule `CN(C)Cc1ccc(COC(=O)C2c3ccccc3-c3ccccc32)o1`, the pKb is 5.8.

For `CN(C)Cc1ccc(COC(=O)C(c2ccccc2)C2CCCCC2)o1` (stereo not given), the negative-log Kb (pKb) amounted to 7.3.

A further assay has the same target. The assay is described as follows: In vitro antimuscarinic activity against the M3 muscarinic receptor subtype in rat bladder.
Conditions: not given
Put shortly:
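Rat urinary detrusor strips (extratrigonal, 1 cm × 2 mm), fasted overnight, isotonic recording at 1 g resting tension; 30–45 min equilibration. Cumulative furtrethonium curves in 0.5 log-unit increments, repeated until two matched, then final curve after ≥30 min with test compound. E50 by four-parameter logistic fit; pKb = log(DR−1) − log[B], mean ± SE.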
The molecule `CC(C)N(C)Cc1ccc(COC(=O)C(c2ccccc2)C2CCCCC2)o1` (stereo not given) gave a negative-log Kb (pKb) of 6.7.

Consider `CN(C)Cc1ccc(COC(=O)C2c3ccccc3Oc3ccccc32)o1`, for which the pKb turned out to be 6.6.

In the case of `O=C(OCc1ccc(CN2CCCCC2)o1)C(c1ccccc1)C1CCCCC1` (stereo not given), the pKb is 5.3.

`CN(Cc1ccccc1)Cc1ccc(COC(=O)C(c2ccccc2)C2CCCCC2)o1` (stereo not given): the negative-log Kb (pKb) was under 5.

The molecule `CN(C)Cc1ccc(COC(=O)C(O)(C2CCCCC2)C2CCCCC2)o1` yielded a negative-log Kb (pKb) of 7.2.

Molecule `O=C(OCc1ccc(CN2CCC(O)CC2)o1)C(c1ccccc1)C1CCCCC1` (stereo not given) gave a pKb of 6.

Turning to `CCCCCN(C)Cc1ccc(COC(=O)C(c2ccccc2)C2CCCCC2)o1` (stereo not given), the pKb is under 5.

In the case of `CN(C)Cc1ccc(COC(=O)C(c2ccccc2)c2ccccc2)o1`, the pKb was 6.5.

`O=C(OCc1ccc(CN2CCCCC2)o1)C(c1ccccc1)c1ccccc1` yielded a pKb of 6.2.

In the case of `CCCN(C)Cc1ccc(COC(=O)C(c2ccccc2)C2CCCCC2)o1` (stereo not given), the negative-log Kb (pKb) is 6.

In turn, `CCN(CC)Cc1ccc(COC(=O)C(c2ccccc2)C2CCCCC2)o1` (stereo not given) yielded a pKb of 6.

In turn, `O=C(OCc1ccc(CN2CCOCC2)o1)C(c1ccccc1)C1CCCCC1` (stereo not given) returned a pKb of 5.7.

In the case of `CN(Cc1ccc(COC(=O)C(c2ccccc2)C2CCCCC2)o1)C1CCCCC1` (stereo not given), the negative-log Kb (pKb) is under 5.

The molecule `CN(C)Cc1ccc(COC(=O)C2c3ccccc3-c3ccccc32)o1` came in with a pKb of 5.6.

`CN(C)Cc1ccc(COC(=O)C(c2ccccc2)C2CCCCC2)o1` (stereo not given) registered a pKb of 7.2.

A further assay deals with T1, Muscarinic acetylcholine receptor M2 (Homo sapiens) (UniProt P08172).
T1 sequence (whole entry): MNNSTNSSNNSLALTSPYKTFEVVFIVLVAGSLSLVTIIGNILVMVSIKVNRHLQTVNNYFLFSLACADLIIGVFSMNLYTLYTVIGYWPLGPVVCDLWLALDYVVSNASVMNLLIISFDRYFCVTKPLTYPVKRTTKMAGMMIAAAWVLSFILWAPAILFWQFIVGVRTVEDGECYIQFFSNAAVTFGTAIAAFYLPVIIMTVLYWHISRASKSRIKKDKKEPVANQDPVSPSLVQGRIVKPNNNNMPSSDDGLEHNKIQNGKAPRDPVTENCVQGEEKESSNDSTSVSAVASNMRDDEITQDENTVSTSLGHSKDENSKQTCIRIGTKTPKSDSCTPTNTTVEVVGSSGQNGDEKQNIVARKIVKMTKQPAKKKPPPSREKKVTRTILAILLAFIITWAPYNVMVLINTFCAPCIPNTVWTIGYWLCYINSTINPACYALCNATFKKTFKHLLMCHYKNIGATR
Nature of the assay: In vitro antimuscarinic activity against the M2 muscarinic receptor subtype in guinea pig atria. The following applies: Cavia porcellus; target entry is the homologue from another species. The gist of the method:
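Guinea pig atria (both), fasted overnight, resting tension 1 g, force recorded; 30–45 min equilibration. Cumulative carbachol curves in 0.25 log-unit increments, repeated until two matched, then final curve after ≥30 min with test compound. E50 from four-parameter logistic fit; pKb = log(DR−1) − log[B], mean ± SE.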
Consider `CC(C)N(C)Cc1ccc(COC(=O)C(c2ccccc2)C2CCCCC2)o1` (stereo not given), for which the negative logarithm of the Kb (pKb) is 5.

For `CN(C)Cc1ccc(COC(=O)C2c3ccccc3Oc3ccccc32)o1`, the negative-log Kb (pKb) was 6.5.

In the case of `O=C(OCc1ccc(CN2CCCCC2)o1)C(c1ccccc1)C1CCCCC1` (stereo not given), the negative logarithm of the Kb (pKb) was under 5.

The molecule `CN(Cc1ccccc1)Cc1ccc(COC(=O)C(c2ccccc2)C2CCCCC2)o1` (stereo not given) had a pKb of under 5.

For the molecule `CN(C)Cc1ccc(COC(=O)C(O)(C2CCCCC2)C2CCCCC2)o1`, the pKb is under 5.

Regarding `O=C(OCc1ccc(CN2CCC(O)CC2)o1)C(c1ccccc1)C1CCCCC1` (stereo not given), the negative logarithm of the Kb (pKb) was under 5.

On to `CCCCCN(C)Cc1ccc(COC(=O)C(c2ccccc2)C2CCCCC2)o1` (stereo not given), for which the pKb is under 5.

Take `CN(C)Cc1ccc(COC(=O)C(c2ccccc2)c2ccccc2)o1`: the pKb came to 5.9.

For `O=C(OCc1ccc(CN2CCCCC2)o1)C(c1ccccc1)c1ccccc1`, the pKb is under 5.

Take `CCCN(C)Cc1ccc(COC(=O)C(c2ccccc2)C2CCCCC2)o1` (stereo not given): the negative logarithm of the Kb (pKb) was under 5.

As for `CCN(CC)Cc1ccc(COC(=O)C(c2ccccc2)C2CCCCC2)o1` (stereo not given), the negative-log Kb (pKb) is under 5.

`O=C(OCc1ccc(CN2CCOCC2)o1)C(c1ccccc1)C1CCCCC1` (stereo not given): the pKb is under 5.

Molecule `CN(Cc1ccc(COC(=O)C(c2ccccc2)C2CCCCC2)o1)C1CCCCC1` (stereo not given) had a negative logarithm of the Kb (pKb) of under 4.5.

Regarding `CN(C)Cc1ccc(COC(=O)C2c3ccccc3-c3ccccc32)o1`, the pKb worked out at 4.8.

Turning to `CN(C)Cc1ccc(COC(=O)C(c2ccccc2)C2CCCCC2)o1` (stereo not given), the negative logarithm of the Kb (pKb) was 5.9.

The values are drawn from ChEMBL document CHEMBL1127431, “Cholinergic agents structurally related to furtrethonium. 2. Synthesis and antimuscarinic activity of a series of N-[5-[(1'-substituted-acetoxy) methyl]-2-furfuryl]dialkylamines” (J Med Chem, 1994).
